The target of data set [1] is T1, N-acylethanolamine-hydrolyzing acid amidase (Homo sapiens, UniProt Q02083).
T1 sequence (Q02083 whole entry): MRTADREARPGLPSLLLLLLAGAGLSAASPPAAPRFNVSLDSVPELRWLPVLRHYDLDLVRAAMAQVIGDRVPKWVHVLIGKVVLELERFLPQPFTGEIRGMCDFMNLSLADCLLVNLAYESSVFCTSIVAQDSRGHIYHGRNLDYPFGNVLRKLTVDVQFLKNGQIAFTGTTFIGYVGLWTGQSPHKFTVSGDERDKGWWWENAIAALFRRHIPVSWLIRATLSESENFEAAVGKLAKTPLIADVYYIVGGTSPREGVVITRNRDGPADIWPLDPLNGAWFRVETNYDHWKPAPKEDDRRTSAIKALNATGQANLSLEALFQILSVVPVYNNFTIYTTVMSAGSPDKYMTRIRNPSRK
Description: Inhibition of activated human NAAA using fluorogenic PAMCA and N-4-methylcoumarin as substrate incubated for 90 mins by fluorescence based assay. The gist of the method:
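Purified activated hNAAA (final 0.25 µg/mL) in 100 mM citrate-phosphate pH 4.5, 3 mM DTT, 0.1% Triton X-100, 0.05% BSA, 150 mM NaCl; compound in DMSO preincubated 90 min at room temperature. PAMCA added (final 5 µM), reaction at 37 °C for 90 min, fluorescence ex 360/em 460 nm read every 10 min. RFU converted to AMC via AMC standard curve. IC50 from eight concentrations, triplicate.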

Data set [2] addresses T2, Fatty-acid amide hydrolase 1 (Homo sapiens, UniProt O00519).
T2 sequence (O00519 whole entry): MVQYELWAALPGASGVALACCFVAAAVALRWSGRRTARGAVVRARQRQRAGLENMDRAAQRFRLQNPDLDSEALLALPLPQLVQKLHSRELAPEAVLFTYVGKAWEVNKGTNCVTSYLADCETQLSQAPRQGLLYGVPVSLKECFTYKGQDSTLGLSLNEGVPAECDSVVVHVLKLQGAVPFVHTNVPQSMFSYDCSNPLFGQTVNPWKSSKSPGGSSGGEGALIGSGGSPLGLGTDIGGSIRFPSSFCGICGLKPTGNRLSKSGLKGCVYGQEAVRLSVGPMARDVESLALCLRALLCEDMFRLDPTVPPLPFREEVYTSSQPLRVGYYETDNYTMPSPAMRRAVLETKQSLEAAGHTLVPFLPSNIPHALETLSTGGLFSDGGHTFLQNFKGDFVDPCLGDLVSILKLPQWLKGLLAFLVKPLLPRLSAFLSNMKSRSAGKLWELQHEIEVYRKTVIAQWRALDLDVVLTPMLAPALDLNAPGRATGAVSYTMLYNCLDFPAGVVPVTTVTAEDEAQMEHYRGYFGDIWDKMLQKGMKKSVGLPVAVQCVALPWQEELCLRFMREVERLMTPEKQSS
Nature of the data set: Inhibition of recombinant human FAAH expressed in Escherichia coli using fluorogenic AAMCA as substrate by fluorimetric assay. The gist of the method:
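Human recombinant FAAH expressed in E. coli and purified; fluorometric assay with arachidonoyl 7-amino-4-methylcoumarin amide (AAMCA) as substrate; IC50 by curve fitting, or percent inhibition at 1 µM.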

Data set [3] can be described thus: Half life in human plasma by HPLC analysis.
Data set [4] can be described thus: Half life in human liver microsomes at 1 uM in presence of NADPH by LC-MS/MS. The following applies: liver microsomes. (In general: Liver microsomes are vesicles of endoplasmic reticulum, rich in cytochrome P450 enzymes.)
The target in data set [5] is T3, N-acylethanolamine-hydrolyzing acid amidase (Homo sapiens) (UniProt Q02083).
T3 sequence (whole entry): T1 sequence (Q02083 whole entry)
Nature of the data set: Irreversible inhibition of activated human NAAA assessed as ratio of Kinact/Ki using fluorogenic PAMCA and N-4-methylcoumarin as substrate.

pIC50: −log10 of the molar value.

Usually pIC50 stands for the negative decadic logarithm of the IC50, by convention in mol/L. `COc1cccc(-c2ccc(COC3CN(C#N)C3)c(OC)c2)c1` showed a negative logarithm of the IC50 (pIC50) in data set [1] of 8.55.

As to `N#CN1CC(OCc2ccc(Oc3ccccc3)cc2-c2ccccc2)C1`, in data set [1], the negative logarithm of the IC50 (pIC50) is 8.07.

A word on the half-life: it is the time in which the quantity being followed falls by half. Regarding `COc1ccc(-c2ccc(COC3(C4CC4)CN(C#N)C3)c(F)c2)cc1F`, the negative logarithm of the IC50 (pIC50) is 9.00 in data set [2] and 9.46 in data set [1]. The same compound had a half-life in data set [3] of 2.12 h.

Turning to `COc1cccc(OC)c1-c1ccc(COC2CN(C#N)C2)cc1`, in data set [1], the negative-log IC50 (pIC50) is 7.17.

On to `N#CN1CC[C@H](OCc2ccc(-c3ccccc3)cc2)C1`, for which the pIC50 in data set [1] was 6.50.

In data set [1], `N#CN1CC(OCc2ccc(-c3cccc(OCc4ccccc4)c3)cc2)C1` had a pIC50 of 8.85.

Consider `CN(Cc1ccc(-c2ccccc2)cc1)C1CN(C#N)C1`, for which, in data set [1], the pIC50 was 7.68. Further, in data set [4], the half-life at 1 µM was 0.188 h.

Consider `N#Cc1ccc(-c2cc(Oc3ccccc3)ccc2COC2CN(C#N)C2)cc1`, for which the negative-log IC50 (pIC50) in data set [1] was 8.60.

As to `N#CN1CC(OCc2ccc(Oc3ccccc3)cc2)C1`, in data set [5], the Ratio was 1.33 ×10⁶ /M/s. The compound further had a pIC50 in data set [1] of 8.96.

As for `N#CN1CC(COCc2ccc(-c3ccccc3)cc2)C1`, in data set [5], the Ratio came to 3.04 ×10⁶ /M/s. The compound further showed a negative-log IC50 (pIC50) in data set [1] of 8.47.

In turn, `COc1ccc(-c2cc(Oc3ccccc3)ccc2COC2CN(C#N)C2)cc1` showed a pIC50 in data set [1] of 8.24.

For the compound `Cn1nccc1-c1ccc(C(OC2CN(C#N)C2)c2ccccc2)cc1` (stereo not given), the pIC50 in data set [1] is 7.13.

In turn, `N#CN1CC[C@@H](OCc2ccc(-c3ccccc3)cc2)C1` had a negative-log IC50 (pIC50) in data set [1] of 7.58.

As to `COc1ccc(-c2ccc(COC3(c4cccnc4)CN(C#N)C3)c(F)c2)cc1F`, the pIC50 in data set [2] was 8.70; in data set [1] it was 8.34.

As for `N#CN1CC(Oc2ccc(-c3ccccc3)cc2)C1`, the pIC50 in data set [1] was 7.54.

Compound `N#Cc1ccccc1-c1cc(Oc2ccccc2)ccc1COC1CN(C#N)C1` gave a pIC50 in data set [1] of 8.18.

For `COc1cccc(-c2ccc(COC3CN(C#N)C3)c(C(F)(F)F)c2)c1`, the Ratio in data set [5] is 1.4 ×10⁶ /M/s. In addition, the pIC50 in data set [1] was 9.07.

Consider `COc1ccncc1-c1ccc(COC2CN(C#N)C2)cc1`, for which the pIC50 in data set [1] was 7.40.

In the case of `Cc1ccc(-c2ccc(COC3CN(C#N)C3)cc2)cc1`, the Ratio in data set [5] turned out to be 2.24 ×10⁶ /M/s. The negative-log IC50 (pIC50) in data set [1] is 9.34.

Turning to `N#CN1CC(OCc2ccc(Oc3ccccc3)cc2Br)C1`, the pIC50 in data set [1] was 8.99.

`COc1ccccc1-c1cc(Oc2ccccc2)ccc1COC1CN(C#N)C1` gave a negative logarithm of the IC50 (pIC50) in data set [1] of 7.63.

`N#CN1CC(OCc2ccc(-c3ccc(F)cc3)cc2)C1`: the Ratio in data set [5] is 2.09 ×10⁶ /M/s. In addition, the pIC50 in data set [1] was 9.17.

`COc1ncccc1-c1ccc(COC2CN(C#N)C2)cc1` gave a pIC50 in data set [1] of 8.24.

In turn, `N#CN1CC(OCc2ccc(-c3cccnc3)cc2)C1` had a pIC50 in data set [1] of 7.92.

In the case of `N#CN1CC(OCc2ccc(-c3ccccc3)cc2)C1`, in data set [5], the Ratio stood at 3.03 ×10⁶ /M/s. This compound also gave a pIC50 in data set [1] of 8.55.

In data set [1], `COc1cccc(-c2ccc(C(OC3CN(C#N)C3)c3ccccc3)cc2)c1` (stereo not given) had a pIC50 of 7.94.

In the case of `COc1ccc(-c2ccc(COC3CN(C#N)C3)cc2)cc1`, the Ratio in data set [5] was 3.25 ×10⁶ /M/s. Moreover, the pIC50 in data set [1] was 9.03.

For `COc1cccc(-c2ccc(COC3CN(C#N)C3)cc2)c1OC`, the Ratio in data set [5] is 8.4 ×10⁶ /M/s. In data set [1], the pIC50 was 9.06.

For the origin of these results see ChEMBL document CHEMBL4609990, “Design and synthesis of cyanamides as potent and selective N-acylethanolamine acid amidase inhibitors” (Bioorg Med Chem, 2020).
